# Assay outcomes as filed in PubChem BioAssay.
# CHRM5 antagonist: CHRM5 antagonism in calcium assay; P08912; CHO-hM5 cells, Fluo-8 calcium fluorescence, ACh EC80; inhibition, % at 3 µM; 0.59% of 360,000 active; AID 624040;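 active = inhibition above a per-plate cutoff, the mean of that plate's test compounds plus 3 SD, cut at about 27% in these data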;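 note: 0% = acetylcholine EC80 with DMSO and 100% = DMSO without agonist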
# M4 PAM: CHRM4 positive allosteric modulation. activation, % at 3 µM. CHO-K1 hM4/Gqi5, Fluo-8 calcium fluorescence, ACh EC20; 0% = ACh EC20, 100% = maximal ACh. P08173. 0.4% of 360,000 active;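 active = activation above its plate's cutoff, the mean activation of sample wells plus 3 SD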
# Target sequence (P08173 whole entry, looked up): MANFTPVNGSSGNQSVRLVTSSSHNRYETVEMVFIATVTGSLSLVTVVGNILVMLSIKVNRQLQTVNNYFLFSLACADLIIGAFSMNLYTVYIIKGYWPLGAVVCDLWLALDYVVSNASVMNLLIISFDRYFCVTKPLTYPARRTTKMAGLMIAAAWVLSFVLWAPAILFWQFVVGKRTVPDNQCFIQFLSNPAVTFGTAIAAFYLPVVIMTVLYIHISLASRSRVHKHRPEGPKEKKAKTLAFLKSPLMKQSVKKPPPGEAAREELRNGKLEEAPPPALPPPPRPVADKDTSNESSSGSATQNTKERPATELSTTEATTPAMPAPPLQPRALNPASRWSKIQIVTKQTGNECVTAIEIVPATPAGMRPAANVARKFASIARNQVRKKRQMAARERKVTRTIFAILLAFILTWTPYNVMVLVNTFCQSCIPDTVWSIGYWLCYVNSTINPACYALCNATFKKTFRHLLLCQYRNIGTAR
# M5 PAM: potentiates acetylcholine response at human M5 receptor; P08912; CHO-K1 hM5, Fluo-8 calcium, ACh EC20 PAM; 0% = ACh EC20, 100% = ACh EC100; activation, % at 3 µM; 0.3% of 360,000 active; AID 624038;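 active = activation above the run cutoff, the mean activation of all test compounds plus 3 SD, cut at about 18% in these data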
#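 System: CHO-K1 hM5 cells. Reagent: acetylcholine, EC20 level. Compound dosing: single dose, 3 µM nominal final test concentration. Timing: Post-acetylcholine fluorescence recording 140 s. Detection: Fluo-8 calcium fluorescence. Read-out: % activation, ACh-normalized. Benchmarks: ACh EC20 and EC100 wells. Repeats: singlicate, one well per test compound.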
# CHRM5 agonist: CHRM5 agonism in calcium assay | CHO-K1 hM5 cells, Fluo-8 calcium fluorescence; 0% DMSO wells, 100% maximal acetylcholine response | 0.19% of 360,000 active | activation, % at 3 µM | P08912;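 active = activation above the run's mean over test compounds plus 3 SD, cut at about 23% in these data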;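 note: signal is peak over basal fluorescence ratio across the kinetic read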
# CHRM4 agonist: agonists of human muscarinic M4 receptor (CHRM4); activation, % at 3 µM; P08173; CHO-K1 hM4/Gqi5, Fluo-8 calcium fluorescence; vehicle 0%, full acetylcholine response 100%; 0.14% of 360,000 active; AID 624127;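 active = activation above the run mean over all test wells plus 3 SD, cut at about 32% in these data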;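 note: peak over basal fluorescence ratio per well then scaled between controls; 0% = DMSO wells and 100% = acetylcholine at EC100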
# CHRM4 antagonist: antagonists of human muscarinic M4 receptor (CHRM4); CHO-hM4 cells, ACh EC80, Fluo-8 calcium fluorescence; P08173; 0.73% of 360,000 active; inhibition, % at 3 µM; AID 624125;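 active = inhibition above its plate's cutoff, the mean inhibition of sample wells plus 3 SD, cut at about 27% in these data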;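 note: 0% = acetylcholine EC80 with DMSO and 100% = DMSO without agonist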
# * hit, by the source's call; ! = not active in a repeat. Sampled rows, rich in hits. Any-hit rate of the full collection: about 1.8%.
SMILES,CHRM5 antagonist,M4 PAM,M5 PAM,CHRM5 agonist,CHRM4 agonist,CHRM4 antagonist
CC(=O)C1=CCC(c2ccccc2)N(S(=O)(=O)c2ccccc2)C1 (configuration not stated),0,-3,-1,-1,0,3
CCOC(=O)N1CCC(N2CCCC(C(=O)c3cc(C)c(OC)c(C)c3)C2)CC1 (configuration not stated),36*,-16,-20,-11,2,21
CCN(CC)S(=O)(=O)c1ccc(C(=O)N2CCN(C(=O)c3ccco3)CC2)cc1,14,1,-3,0,1,6
COc1cccc(NC(=O)COC(=O)c2ccc(F)cc2F)c1,-1,-3,2,2,2,3
CC(C)n1c(C(F)(F)F)nc2cc(C(=O)N3CCCCC3)ccc21,11,-2,0,1,1,30*
COc1ccc(NC(=O)C2(C)CCN2C(=O)c2ccccc2CCc2ccccc2)cc1OC (configuration not stated),6,-8,-11,2,11,8
O=C(N/N=C\c1c(O)ccc2ccccc12)c1ccc(O)cc1,7,-5,2,2,3,-5
CC1(C)Cc2c(ccc3ccccc23)C(c2cc3ccccc3oc2=O)=N1,14,6,13,27*,-3,0
CCN(CC)CCN1c2ccccc2Sc2ccccc21,99*,-18,-18,-7,3,89*
COC(=O)c1ccc(OCC2c3cc(OC)c(OC)cc3CCN2C(=O)c2ccco2)cc1 (configuration not stated),17,-14,-15,2,21,30*
CCN(CC)CCC=C(c1cccs1)c1cccs1,28*,-16,-36,-10,3,47*
O=C1NC[C@H](CCCCN2CCN(CC3CCCCC3)C(=O)C2=O)N(Cc2ccccc2)C1=O,0,3,-5,-3,0,3
Cc1ccc(-n2ncc(C#N)c2/N=C/N2CCOCC2)cc1,9,22*,-7,-5,1,-1
CCN(CC)c1ccc(/C=C2/SC(=O)N(C(C)C)C2=O)o1,11,-4,2,2,3,41*
CCc1ccc(C(=O)Nc2ccc3c(c2)n(C)c(=O)n3C)cc1,-18,-4,24*,2,1,-6
NC(=O)NN=C1C2CCCC1C(c1ccccc1)NC2c1ccccc1 (configuration not stated),4,-14,-18,2,-1,49*
CCCCc1c(-c2cccc(OC)c2)ncn1CCc1ccccc1OC,33*,-14,-22,-1,9,41*
CNCCCC12CCC(c3ccccc31)c1ccccc12,33*!,-18,-18,2,9,28*!
CN1CCC(=C2c3ccccc3CCc3sccc32)CC1,99*,-17,-18,0,5,99*
COc1ccc(NC(=O)CC2C(=O)N(CCc3ccccc3)C(=S)N2Cc2cccnc2)cc1 (configuration not stated),10,-10,-6,6,16,27*
O=C(O)c1ccc(NC(=O)C2(c3ccccc3)CCCC2)cc1,6,4,3,-3,0,-5
Cc1cccc(N2CCN(C(C(=O)NCc3ccccc3)c3ccc(C(F)(F)F)cc3)CC2)c1C (configuration not stated),0,-7,-1,2,1,-3
CC(C)(C)c1ccc(CC(=O)N2CCC2(C)C(=O)NCc2ccc3c(c2)OCO3)cc1 (configuration not stated),2,-4,-2,1,8,-11
N#CC(=C1C=CC(=NO)C(Cl)=C1)c1ccc(Cl)cc1,5,-6,3,-3,2,39*
Cc1nc2ccc(C(=O)NCCCn3ccnc3)cn2c1N(C)C(=O)CCc1ccccc1,-4,8,0,-2,1,-15
SMILES,CHRM5 antagonist,M4 PAM,M5 PAM,CHRM5 agonist,CHRM4 agonist,CHRM4 antagonist
O=C(/C=C/c1ccc(S(=O)(=O)NCc2ccco2)cc1)NCc1cccc(Cl)c1,32*,-8,-18,-9,4,4
O=C(Nc1ccc(Oc2ccccc2)nc1)C1CCN(Cc2cccc(F)c2)CC1,31*,-2,-13,-4,6,1
CS(=O)(=O)c1cc([N+](=O)[O-])c(Sc2nc3ccccc3[nH]2)c([N+](=O)[O-])c1,13,-1,7,0,3,38*
COC(=O)[C@H](CCSC)NC(=O)NCCC1=CCCCC1,35*,0,-21,-1,1,9
CCN(CC)S(=O)(=O)c1ccc(Cl)c(C(=O)Nc2ccc(Cl)cc2[N+](=O)[O-])c1,30*,-22,-16,2,10,25
CC1CCN(S(=O)(=O)c2ccc(NC(=O)c3ccncc3)cc2)CC1,-4,-11,-4,2,11,-2
Cc1ncc(C[n+]2csc(C)c2C)c(N)n1,-8,17,22*,-6,0,10
Cc1ccc(Nc2nc(-c3c(C)nc4ccccn34)cs2)cc1,19,-31,-20,-6,10,27*
COc1cccc(OC2(C)CCN(Cc3ccc(-c4ccccn4)cc3)C2)c1 (configuration not stated),4,-10,-8,-2,4,6
Cc1cccc(C)c1N1CCN(C(c2cc3ccccc3o2)c2nnnn2C(C)(C)C)CC1 (configuration not stated),20,-4,0,3,5,26*
CCOc1ccccc1NC(=O)c1cccc(N2C(=O)CCC2=O)c1,0,0,-5,-4,1,-5
O=C(C[C@@H]1C=C[C@@H](NC(=O)c2cccnc2)[C@@H](CO)O1)NCc1ccncn1,2,2,-1,1,1,-6
CO[C@H]1CN(C)C(=O)c2cc(NC(=O)C3CCCC3)ccc2OC[C@@H](C)NC[C@H]1C,-1,9,-3,0,1,-21
COc1ccc(NC(=O)N(C)C[C@H]2Oc3c(NC(=O)Nc4ccc(C(F)(F)F)cc4)cccc3C(=O)N([C@H](C)CO)C[C@@H]2C)cc1,16,-6,-27,2,37*,29*
CC(C)NC(=O)CCCc1ccccc1,-4,29*,7,4,2,-1
